Test results reported in ChEMBL document CHEMBL3585317, “Structures and Biological Evaluations of Agelasines Isolated from the Okinawan Marine Sponge Agelas nakamurai” (J Nat Prod, 2015).
Where a name gives a salt, the structure may show the parent alone. The source made the active and inactive calls. No cut-off for these calls is given here.

How the values were obtained:
[1] = Cytotoxicity against human HuH7 cells after 72 hrs by WST1 assay; format: functional, cell-based; details: Huh-7, 72 h
Summary of the method: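 1 × 10^4 cells/well seeded, cultured overnight, then exposed to compound 72 h; vehicle control 0.1% EtOH. WST-1 reagent (0.5 mM WST-1, 0.02 mM 1-methoxy-5-methylphenazinium methylsulfate) added, 60 min at 37 °C. Viability = treated/control absorbance × 100%.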

[2] = Cytotoxicity against human EJ1 cells after 72 hrs by WST1 assay; format: functional, cell-based; details: EJ1, 72 h
Summary of the method: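 1 × 10^4 cells/well seeded, cultured overnight, then exposed to compound 72 h; vehicle control 0.1% EtOH. WST-1 reagent (0.5 mM WST-1, 0.02 mM 1-methoxy-5-methylphenazinium methylsulfate) added, 60 min at 37 °C. Absorbance 438 nm (reference 620 nm). Viability = treated/control absorbance × 100%.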

[3] = test system: Mycolicibacterium smegmatis; test: Antimycobacterial activity against Mycobacterium smegmatis NBRC 3207 assessed as inhibition zone at 10 ug/disc after 2 days incubation by paper disc method; format: functional; details: for zone of inhibition at 10 µg/disc: NBRC 3207, 48 h, read-out: IZ
Summary of the method: (§1)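 Disc diffusion: strain grown in Middlebrook 7H9 broth (0.05% polysorbate 80, 0.5% glycerol, 10% OADC) 2 days at 37 °C, adjusted to 1.0 × 10^6 CFU/mL, spread on same medium with 1.5% agar. Sample in CH3OH dried onto 6 mm filter disc, placed on plate, 2 days at 37 °C. Controls: streptomycin sulfate 5 μg/disc, CH3OH.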

[4] = target: T1, Tyrosine-protein phosphatase non-receptor type 1 (Homo sapiens, UniProt P18031); test: Inhibition of human recombinant PTP1B using pNPP as substrate assessed as rate of hydrolysis incubated for 10 mins prior to substrate addition measured after 30 mins by microplate reader analysis
T1 sequence (P18031 whole entry): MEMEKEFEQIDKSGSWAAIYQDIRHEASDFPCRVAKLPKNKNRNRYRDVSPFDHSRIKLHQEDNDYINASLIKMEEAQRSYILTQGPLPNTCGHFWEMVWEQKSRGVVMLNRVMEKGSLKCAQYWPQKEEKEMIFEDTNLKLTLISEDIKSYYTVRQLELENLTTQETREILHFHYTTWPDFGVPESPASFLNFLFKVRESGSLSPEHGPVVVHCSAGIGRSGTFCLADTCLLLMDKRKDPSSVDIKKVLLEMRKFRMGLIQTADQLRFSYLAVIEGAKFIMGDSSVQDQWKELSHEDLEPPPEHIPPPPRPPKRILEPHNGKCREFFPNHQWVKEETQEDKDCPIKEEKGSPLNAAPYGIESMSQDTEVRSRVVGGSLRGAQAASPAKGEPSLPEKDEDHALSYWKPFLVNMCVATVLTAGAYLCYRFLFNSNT

[5] = test system: Mycolicibacterium smegmatis; test: Antimycobacterial activity against Mycobacterium smegmatis NBRC 3207 assessed as inhibition zone at 20 ug/disc after 2 days incubation by paper disc method; format: functional; details: NBRC 3207, 48 h, read-out: IZ; summary of the method: as §1

| IC50 [4] [µM] | SMILES | IC50 [1] [µM] | IC50 [2] [µM] | growth inhibition (GI) [3] | zone of inhibition at 20 µg/disc [5] [mm] | zone of inhibition at 10 µg/disc [3] [mm] |
| --- | --- | --- | --- | --- | --- | --- |
| > 23 | CC1=CC(=O)C[C@H](C)[C@@]1(C)CC/C(C)=C/CC/C(C)=C/C[n+]1cn(C)c2ncnc(N)c21 | > 50 | > 50 | – | – | – |
| > 23 | CC1=CCC[C@H](C)[C@@]1(C)CCC(C)(O)CCC/C(C)=C/C[n+]1cn(C)c2ncnc(N)c21 (stereo partly specified) | > 50 | > 50 | – | 10 | – |
| 15 | C/C(=C\Cn1c[n+](C)c2ncnc(N)c21)CC[C@]1(C)[C@@H](C)CC[C@@]2(C)C(COC(=O)c3cc(Br)c[nH]3)=CCC[C@@H]12 | 26 | 18 | – | 12 | 10 |
| > 24 | CC1=CCC[C@H](C)[C@@]1(C)CC/C(C)=C/CC/C(C)=C/Cn1c[n+](C)c2ncnc(N)c21 [AGELINE A] | 24 | 16 | – | 20 | 14 |
| > 19 | C/C(=C\Cn1c[n+](C)c2ncnc(N)c21)CC[C@]1(C)[C@@H](C)CC[C@@]2(C)C(COC(=O)c3ccc[nH]3)=CCC[C@@H]12 [AGELINE B] | > 50 | > 50 | – | 12 | 9 |

Second part, the molecule before the results:

| SMILES | IC50 [4] [µM] | IC50 [1] [µM] | IC50 [2] [µM] | growth inhibition (GI) [3] | zone of inhibition at 20 µg/disc [5] [mm] | zone of inhibition at 10 µg/disc [3] [mm] |
| --- | --- | --- | --- | --- | --- | --- |
| CC1=CC(=O)C[C@H]2[C@](C)(CC/C(C)=C/C[n+]3cn(C)c4ncnc(N)c43)[C@@H](C)CC[C@@]12C | > 23 | > 50 | > 50 | inactive | – | – |
| CC1=CC(=O)C[C@@H]2[C@@](C)(CC/C(C)=C/C[n+]3cn(C)c4ncnc(N)c43)[C@H](C)CC[C@@]12C | > 23 | > 50 | > 50 | – | – | – |
| C=C1CCCC(C)(C)[C@H]1CC/C(C)=C/CC/C(C)=C/C[n+]1cn(C)c2ncnc(N)c21 | > 24 | > 50 | > 50 | – | 14 | 10 |
| CC1=CCC[C@H]2[C@](C)(CC/C(C)=C/Cn3c[n+](C)c4ncnc(N)c43)[C@@H](C)CC[C@@]12C [AGELASINE A] | > 24 | > 50 | 42 | – | 14 | 12 |
| CC1=CCC[C@@H]2[C@@](C)(CC/C(C)=C/Cn3c[n+](C)c4ncnc(N)c43)[C@H](C)CC[C@@]12C [AGELASINE B] | > 24 | 22 | 19 | – | 15 | 12 |
| C=C1CC[C@@H]2C(C)(C)CCC[C@@]2(C)[C@@H]1CC/C(C)=C/Cn1c[n+](C)c2ncnc(N)c21 [AGELASINE D] | > 24 | 36 | 19 | – | 18 | 14 |
| COc1cccc2c1C(=O)c1c(O)c3c(c(O)c1C2=O)C[C@@](O)(C(=O)CO)C[C@@H]3O[C@H]1C[C@H](N)[C@H](O)[C@H](C)O1 [DOXORUBICIN] | – | – | 0.023 | – | – | – |
| CN[C@@H]1[C@H](O[C@H]2[C@H](O[C@H]3[C@H](O)[C@@H](O)[C@H](N=C(N)N)[C@@H](O)[C@@H]3N=C(N)N)O[C@@H](C)[C@]2(O)C=O)O[C@@H](CO)[C@H](O)[C@H]1O [STREPTOMYCIN SULFATE] | – | – | – | – | – | 30 |
